From PMC3523390 (Molecular pharmacology, 2010)
Where two headings read alike, the source gives them in different places.

Legend:
[1] = biological target: T1, hPPARγ LBD (Homo sapiens, UniProt P37231); test: LanthaScreen TR-FRET PPARγ competitive ligand binding assay; conditions: for Ki: hPPARγ LBD, displacement of Fluormone Pan-PPAR Green, Cheng-Prusoff
T1 sequence (P37231 238-503 limits assumed): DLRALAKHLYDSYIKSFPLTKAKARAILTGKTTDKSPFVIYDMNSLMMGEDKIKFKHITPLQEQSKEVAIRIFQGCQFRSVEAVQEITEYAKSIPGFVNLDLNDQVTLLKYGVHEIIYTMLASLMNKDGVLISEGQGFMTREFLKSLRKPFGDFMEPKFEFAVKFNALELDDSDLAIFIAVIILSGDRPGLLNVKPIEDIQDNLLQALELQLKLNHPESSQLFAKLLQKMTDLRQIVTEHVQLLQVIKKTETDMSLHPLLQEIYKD

[2] = biological target: T2, hPPARγ (Homo sapiens, UniProt P37231); test: PPAR luciferase reporter gene transactivation in HEK-293 cells; type: cell-based; conditions: for hPPARγ Maximal Fold Activation / EC50: HEK-293, 18 h, N.D. = not detected up to 100 μM; for hPPARγ Maximal Fold Activation: fold induction vs DMSO; for concentration to reach saturation response (maximal activation): hPPARγ luciferase reporter, HEK-293; for EC50: read-out: hPPARγ EC50
T2 sequence (P37231 1-477 isoform P37231-2): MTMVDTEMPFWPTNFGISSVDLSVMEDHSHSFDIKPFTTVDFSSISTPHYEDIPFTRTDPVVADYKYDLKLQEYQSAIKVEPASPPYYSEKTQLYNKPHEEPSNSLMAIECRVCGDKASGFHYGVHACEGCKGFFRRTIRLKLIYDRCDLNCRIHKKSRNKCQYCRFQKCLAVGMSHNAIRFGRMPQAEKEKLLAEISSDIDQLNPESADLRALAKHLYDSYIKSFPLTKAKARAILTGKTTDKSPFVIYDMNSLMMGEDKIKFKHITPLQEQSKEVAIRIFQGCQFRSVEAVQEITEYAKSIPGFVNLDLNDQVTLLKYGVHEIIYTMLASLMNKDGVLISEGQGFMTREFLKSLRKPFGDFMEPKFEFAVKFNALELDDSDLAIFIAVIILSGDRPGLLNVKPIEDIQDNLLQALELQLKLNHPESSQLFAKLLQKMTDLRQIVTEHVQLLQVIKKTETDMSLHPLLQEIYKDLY

[3] = biological target: T3, Mouse PPARγ (Mus musculus, UniProt P37238); test: as above; type: cell-based; conditions: for Mouse PPARγ Maximal Fold Activation: fold induction vs DMSO
T3 sequence (P37238 1-505): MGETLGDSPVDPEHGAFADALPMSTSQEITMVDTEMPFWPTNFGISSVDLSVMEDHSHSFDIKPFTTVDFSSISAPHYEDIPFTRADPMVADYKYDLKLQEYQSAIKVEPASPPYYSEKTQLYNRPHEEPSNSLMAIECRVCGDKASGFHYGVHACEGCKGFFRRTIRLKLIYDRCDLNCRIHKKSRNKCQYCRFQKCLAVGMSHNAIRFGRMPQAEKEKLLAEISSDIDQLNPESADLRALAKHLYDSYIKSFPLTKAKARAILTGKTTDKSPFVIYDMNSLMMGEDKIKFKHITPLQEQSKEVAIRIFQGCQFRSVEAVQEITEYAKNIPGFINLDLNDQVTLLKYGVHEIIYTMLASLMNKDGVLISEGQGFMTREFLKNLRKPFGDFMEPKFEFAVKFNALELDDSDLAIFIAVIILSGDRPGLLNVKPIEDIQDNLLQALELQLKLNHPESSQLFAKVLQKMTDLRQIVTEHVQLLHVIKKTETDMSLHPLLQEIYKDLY

[4] = system: 3T3-L1 preadipocytes; test: 3T3-L1 adipocyte differentiation; type: cell-based, rodent; conditions: 10 μM compound, 7 to 8 days
Procedure, shortened: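 Mouse 3T3-L1 preadipocytes grown in DMEM with 10% calf serum to confluence (day −2), held 2 more days, then switched at day 0 to DMEM with 10% FCS, 1 μg/ml insulin and test compound (DMSO ≤0.1% final). Medium renewed every 2 days to day 7–8. Cells formalin-fixed 1 h, Oil Red O-stained 10 min, photographed; bound dye eluted in isopropanol, read at 550 nm.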

[5] = system: type 2 diabetic Goto-Kakizaki rats; conditions: ref Sohn et al., 2007; cited from earlier work
[6] = system: 3T3-L1 cells and C3H10T1/2 cells; conditions: ref Choi et al., 2009; cited from earlier work
[7] = biological target: T1, hPPARγ LBD; test: LanthaScreen TR-FRET PPARγ coactivator; type: biochemical; conditions: 1 h incubation, 520 nm/495 nm ratio
[8] = biological target: T4, hPPARα (Homo sapiens, UniProt Q07869); test: PPAR luciferase reporter gene transactivation in HEK-293 cells; type: cell-based; conditions: HEK-293, 18 h, fold induction vs DMSO; N.D. = not detected up to 100 μM
T4 sequence (Q07869 1-468): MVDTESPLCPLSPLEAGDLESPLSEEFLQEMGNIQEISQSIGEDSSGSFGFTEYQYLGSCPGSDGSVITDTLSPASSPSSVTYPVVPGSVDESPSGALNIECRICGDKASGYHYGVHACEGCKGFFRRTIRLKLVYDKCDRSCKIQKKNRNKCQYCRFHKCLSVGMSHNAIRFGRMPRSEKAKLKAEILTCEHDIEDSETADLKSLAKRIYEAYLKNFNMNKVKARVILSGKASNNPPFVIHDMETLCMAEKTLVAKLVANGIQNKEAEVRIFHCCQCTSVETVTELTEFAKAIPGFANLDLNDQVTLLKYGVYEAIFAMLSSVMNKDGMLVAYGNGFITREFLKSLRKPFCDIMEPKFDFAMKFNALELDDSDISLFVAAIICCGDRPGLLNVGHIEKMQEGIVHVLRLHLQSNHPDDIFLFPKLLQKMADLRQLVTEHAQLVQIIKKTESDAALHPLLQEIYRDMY

[9] = HEK-293, 18 h, N.D. = not detected up to 100 μM
[10] = read-out: Mouse PPARγ EC50, HEK-293, 18 h, N.D. = not detected up to 100 μM

SMILES	Ki [1] [nM]	hPPARγ Maximal Fold Activation [2]	concentration to reach saturation response (maximal activation) [2]	EC50 [2] [nM]	Mouse PPARγ Maximal Fold Activation [3, 9]	EC50 [3, 10] [nM]	adipogenic activity (differentiation to adipocytes, Oil Red O) [4]	further results
C=CCc1cc(OC)c(O)c(-c2cc(CC=C)cc(OC)c2O)c1 [Compound 1, dieugenol]	240	3.58	approximately 1 μM	620	2.93	930	induced 3T3-L1 preadipocyte differentiation	
CCCc1cc(OC)c(O)c(-c2cc(CCC)cc(OC)c2O)c1 [Compound 2, tetrahydrodieugenol]	320	3.34	approximately 1 μM	330	2.98	380	induced 3T3-L1 preadipocyte differentiation	
C=CCc1ccc(O)c(-c2cc(CC=C)ccc2O)c1 [Compound 3, magnolol]							induced 3T3-L1 preadipocyte differentiation	EC50 [3]: 1140 nM; fasting blood glucose [5]: decreased; plasma insulin levels [5]: decreased; adipocyte differentiation [6]: enhances adipocyte differentiation
C=CCc1ccc(O)c(OC)c1 [Compound 4, eugenol, reference compound]							no adipogenic activity	binding to the hPPARγ LBD ([1]; test concentrations up to 100 μM): did not bind to the receptor at all; TRAP220/DRIP-2 coactivator peptide recruitment to the PPARγ LBD [7]: not active
CC(C)(Sc1ccc(CCN(CCCCC2CCCCC2)C(=O)NC2CCCCC2)cc1)C(=O)O [GW7647]								hPPARα Maximal Fold Activation [8]: 3.09
